In ChEMBL document CHEMBL1149025, “Cytotoxic and antibacterial dihydrochalcones from Piper aduncum” (1994):
Converted amounts (≈) assume the structure as drawn.

Assays:
Format in all cases: functional
KB = assay: Cytotoxicity against human KB cells after 72 hrs; conditions: read-out: ED50 (the source's name)
Summary of the method: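 KB cells were grown in BME with 10% heat-inactivated FBS at 37° under 5% CO₂. Samples in DMSO (final 0.5%) were added at log growth phase, at five concentrations, for 72 h. Growth was measured by protein determination as a percentage of DMSO-only controls, corrected for starting cell number. Assays were run in duplicate, and ED₅₀ was taken from semilogarithmic plots of the averaged data.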

Bacillus subtilis = assay: Antibacterial activity against Bacillus subtilis ATCC 6633 by bioautographic assay
Summary of the method: (§1)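 Overnight 37° nutrient-broth cultures; the developed TLC plate was dipped in the bacterial suspension and held moist at 37° for 20 h. It was then sprayed with 0.5% iodonitrotetrazolium chloride in H₂O and kept a further 4 h moist at 37°. Pure compounds were spotted (3 mm) at 0.1–5 μg in CH₂Cl₂, with chloramphenicol as positive control.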

Micrococcus luteus = assay: Antibacterial activity against Micrococcus luteus ATCC 9341 by bioautographic assay; summary of the method: as §1
Escherichia coli = assay: Antibacterial activity against Escherichia coli ATCC 25922 by bioautographic assay
Summary of the method: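 Bioautography used an overnight 37° nutrient-broth culture, and the developed TLC plate was dipped in the suspension. It was incubated moist at 37° for 6 h, sprayed with 0.5% aqueous iodonitrotetrazolium chloride, then kept moist at room temperature for 15 h. White zones against pink colonies marked inhibition. Pure compounds were spotted (3 mm) at 0.1–5 μg in CH₂Cl₂, with chloramphenicol as positive control.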

Biomphalaria glabrata = assay: Molluscicidal activity against Biomphalaria glabrata assessed as mortality after 24 hrs by microscopy
Summary of the method: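 Snails exposed to samples dissolved in 100 μl DMSO and diluted to 100 ml with distilled H₂O. After 24 h, snails counted dead when no heartbeat was seen under the microscope.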

MIC (Bacillus subtilis) [µg]	MIC (Micrococcus luteus) [µg]	MIC (Escherichia coli) [µg]	SMILES	EC50 (KB) [µg/mL]	LC100 (Biomphalaria glabrata) [ppm]
3.2	>5	>5	COC(=O)c1ccc2c(c1)C[C@H](C(C)(C)O)O2 [ANODENDROIC ACID METHYL ESTER]	> 10	
0.02	0.05	0.05	O=C(N[C@H](CO)[C@H](O)c1ccc([N+](=O)[O-])cc1)C(Cl)Cl [CHLORAMPHENICOL]		
1.6	1.6	>5	COC(=O)c1ccc(O)c(C(C=C(C)C)c2c(OC)cc(O)c(C(=O)CCc3ccccc3)c2O)c1 (stereo not given) [PIPERADUNCIN A]	2.3 (≈ 4.69 µM)	
0.2	0.4	>5	COC(=O)c1ccc(O)c([C@H]2c3c(OC)cc(O)c(C(=O)CCc4ccccc4)c3O[C@@H]2C(C)(C)O)c1 [PIPERADUNCIN B]	4.7 (≈ 9.28 µM)	
1.5	3	>5	COc1cc(O)c(C(=O)CCc2ccccc2)c(O)c1Cc1c(OC)cc(O)c(C(=O)CCc2ccccc2)c1O [PIPERADUNCIN C]	> 10	
			COc1cc([C@@H]2c3cc4c(cc3[C@H](O)[C@H]3COC(=O)[C@H]23)OCO4)cc(OC)c1OC [PODOFILOX]	0.0003 (≈ 0.000724 µM)	

SMILES	MIC (Bacillus subtilis) [µg]	MIC (Micrococcus luteus) [µg]	MIC (Escherichia coli) [µg]	EC50 (KB) [µg/mL]	LC100 (Biomphalaria glabrata) [ppm]
COc1cc(O)c(C(=O)CCc2ccccc2)c(O)c1	0.3	0.3	>5	> 10	>30
COc1cc(O)c(C(=O)CCc2ccc(O)cc2)c(O)c1 [ASEBOGENIN]	0.1	0.6	>5	> 10	12
COc1cc(O)c2c(c1)O[C@H](c1ccc(O)cc1)CC2=O [SAKURANETIN]	0.5	2	>5	10 (≈ 34.9 µM)	>30
